This is a sample that favours compounds with a hit; in the whole collection about 1.5% have one here.
MsrA inh = inhibitors of bovine MsrA. purified bovine MsrA, absorbance read-out. inhibition, % at 15.5 µM. hit rate 0.75% among 360,000. AID 651718; in the data active means inhibition above about 4.5%;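 further: 0% = vehicle wells with enzyme and 100% = reference inhibitor wells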
Tb MetRS inh = Trypanosoma brucei MetRS inhibition; hit rate 0.4% among 360,000; AID 624268; purified T. brucei MetRS, ATP depletion, Kinase-Glo luminescence; inhibition, % at 11.9 µM;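 active means inhibition above a per-plate cutoff of the control wells' mean inhibition plus 3 SD, cut at about 5.5% in these data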;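 further: 0% = DMSO wells median and 100% = median of wells with control inhibitor compound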
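Assay system: T. brucei methionyl-tRNA synthetase, purified | Medium: HEPES buffer with MgCl2, KCl, DTT, spermine, BSA, pyrophosphatase | Compound: 11.9 µM single point | Incubation: 15 min enzyme-compound preincubation, 2 h reaction, 10 min detection, 25 °C | Measured by: Kinase-Glo luciferase luminescence reporting remaining unconsumed ATP | Measure: % inhibition normalized to control-well medians | Replication: Singlicate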
procasp7 counter = activates human procaspase-7, counter-screen for procaspase-3 activators; P55210; recombinant procaspase-7, Ac-DEVD-pNA absorbance 405 nm; D23A/D198A/D206A triple mutant, cannot self-cleave; scale: DMSO 0, 5 µM enzyme 100; activation, % at 8.5 µM; hit rate 0.093% among 330,000;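 active means percent activation above the screen-wide mean plus 3 SD, cut at about 25% in these data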
Target sequence (P55210 whole entry D23A/D198A/D206A): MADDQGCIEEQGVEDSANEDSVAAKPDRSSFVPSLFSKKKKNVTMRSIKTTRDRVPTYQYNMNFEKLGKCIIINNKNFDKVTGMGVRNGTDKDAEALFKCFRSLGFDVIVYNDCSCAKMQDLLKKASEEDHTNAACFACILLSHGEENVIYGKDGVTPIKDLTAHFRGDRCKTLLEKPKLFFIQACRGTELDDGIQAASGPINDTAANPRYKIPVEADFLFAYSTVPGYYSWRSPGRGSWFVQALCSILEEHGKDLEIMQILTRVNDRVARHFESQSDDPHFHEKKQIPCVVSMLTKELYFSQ
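Assay system: Uncleavable procaspase-7 mutant enzyme / Input: 2 µM procaspase-7 mutant as dispensed / Dosing: single nominal 8.5 µM compound dose, 0.8% DMSO final / Timing: 1 h enzyme–compound preincubation and 2 h substrate reaction, both 25 °C / Detection: p-Nitroaniline absorbance at 405 nm, read at 0 and 120 min / Replication: singlicate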
proCasp3 act = procaspase-3 (human) activation | P42574 | recombinant procaspase-3 D3A, Ac-DEVD-pNA absorbance 405 nm | activation, % at 8.5 µM | hit rate 0.11% among 330,000;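 active means activation above the mean of all tested compounds plus 3 SD, cut at about 21% in these data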;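 further: 0% = DMSO alone and 100% = DMSO wells spiked with extra 5 µM PC-3 D3A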
Target sequence (P42574 whole entry D9A/D28A/D175A): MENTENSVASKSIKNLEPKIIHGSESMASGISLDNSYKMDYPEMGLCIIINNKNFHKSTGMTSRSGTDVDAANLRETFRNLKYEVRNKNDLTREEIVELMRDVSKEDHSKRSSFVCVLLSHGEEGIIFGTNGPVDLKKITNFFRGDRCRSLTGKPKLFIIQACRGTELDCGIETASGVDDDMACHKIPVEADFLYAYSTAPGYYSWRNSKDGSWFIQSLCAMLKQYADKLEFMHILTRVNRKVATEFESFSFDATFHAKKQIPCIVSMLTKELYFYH
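System: Procaspase-3 D3A mutant. Medium: Zinc-free 300 mM NaCl, 50 mM HEPES, 0.01% Triton X-100. Schedule: 1 h preincubation plus 2 h reaction at 25 °C. Measured by: 405 nm absorbance of p-nitroaniline, reads at 0 and 120 min. Read-out: percent activation relative to control range.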
MsrA act = activates bovine MsrA enzyme. activation, % at 10.6 µM. hit rate 0.3% among 360,000. purified bovine MsrA, absorbance read-out. AID 602163; in the data active means activation above about 7.5%;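 further: 0% = vehicle and 100% = reference activator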
procasp7 triplic = counter-screen for procaspase-3 activators: activators of human procaspase-7; shares compounds with proCasp3 act; recombinant procaspase-7, Ac-DEVD-pNA absorbance; asp23/198/206-to-Ala mutant, cannot self-cleave; activation, % at 8.5 µM; 210 tested, under 10 active;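 active means mean activation above a set limit taken from an earlier procaspase-7 screen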;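 further: 0% = DMSO wells and 100% = DMSO plus 5 µM procaspase-7 enzyme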
proCasp3 confirm = procaspase-3 (human) activation, confirmed; activation, % at 8.5 µM; shares compounds with proCasp3 act; recombinant PC-3 D3A, Ac-DEVD-pNA absorbance 405 nm; 100% is higher-enzyme control; hit rate 10% among 210;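 active means mean activation above a set limit carried over from the earlier primary screen, cut at about 22% in these data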
Numbers without * were called inactive; . = no result given.

SMILES | MsrA inh | Tb MetRS inh | procasp7 counter | proCasp3 act | MsrA act | procasp7 triplic | proCasp3 confirm
O=C1OCCN1C(=O)[C@H]1[C@H](c2ccc([N+](=O)[O-])cc2)C(c2cccc(Cl)c2)=NN1c1ccc(Br)cc1 | 1 | 0 | 1 | 0 | -4 | . | .
CC1=C(C(=O)OCC(C)C)C(c2cccc(F)c2)N2C(=O)C(C)SC2=N1 (centres undefined) | 1 | 0 | -3 | 3 | 0 | . | .
Cc1c(Cc2ccccc2)sc(/N=C/c2c(O)ccc3ccccc23)c1C(N)=O | . | 0 | 10 | 32* | -1 | 9 | 26*
COc1ccc(N2CCN(C(=O)CC34CC5CC(CC(C5)C3)C4)CC2)c([N+](=O)[O-])c1 | 1 | 0 | -3 | 22* | -2 | 2 | 4
CCOC(=O)c1cc(-c2ccc(/C=N\n3cnnc3)o2)ccc1Cl | 5.6* | -1 | 25 | 29* | -6 | 1 | 2
CC(C)NC(=O)OC[C@@H]1CSCCS(=O)(=O)N1 | -1 | . | . | . | . | . | .
Cc1c(O)ccc2c(CN3CCOCC3)cc(=O)oc12 | 1 | 0 | 22 | 21* | -4 | -19 | -13
Cc1nc2c(sc3nc(N4CCOCC4)c4c(c32)CC(C)(C)OC4)c(-c2ccc(Cl)cc2)c1C(=O)O | 0 | -1 | -9 | 26* | -3 | -8 | -5
CC(=O)NCCc1nc2ccccc2n1Cc1ccc(C)cc1 | -1 | -1 | 2 | 29* | -3 | 1 | 8
Cc1cc(C)c(C#N)c(SCc2nc3ccccc3[nH]2)n1 | 2 | 0 | 2 | 156* | 3 | -2 | 5
CCN1C(=O)N(C(C)=O)[C@H]2C[C@H](C(=O)N3CCCC3)[C@H](C)[C@H](c3ccccc3)C[C@H]21 | 0 | . | . | . | . | . | .
COC(=O)[C@]12C[C@H](CC(=O)NCC3CCCCC3)C(=O)N(CCc3ccc(OC)c(OC)c3)C1=C[C@H](C(C)(C)C)O[C@@H]2C | 0 | . | . | . | . | . | .
COc1ccc(/C=N/NC(=O)c2ccc(COc3cccc4cccnc34)cc2)cc1O | 1 | 0 | -11 | 2 | -7 | . | .
C=CCn1c2ccccc2c(=O)c2cc(C#CC3(O)CCCCC3)ccc21 | 0 | 0 | -22 | 150* | -4 | -21 | -14
Cc1cccc(C2=NN(c3ccc(Br)cc3)[C@@H](C(=O)N3CCOC3=O)[C@@H]2c2ccc(Cl)cc2)c1 | . | -1 | 25 | 23* | -3 | -21 | -13
CCn1c(SC(C)C(=O)NCC2CCCO2)nc2ccccc21 (centres undefined) | -1 | 0 | -3 | 39* | -4 | 2 | 4
COC(=O)c1cc2c(c3c4cc(OC)ccc4n(S(=O)(=O)c4ccc(C)cc4)c13)C(=O)N(C)C2 | 0 | . | . | . | . | . | .
O=C(c1cccnc1)N1CCN(C(=O)c2cccc(Cl)c2)CC1 | -1 | -1 | 4 | -7 | 0 | . | .
CCCCn1nc(C(=O)N(C)C2CCCCC2)c2ccccc2c1=O | 2 | 0 | 9 | 22* | -3 | 1 | 5
COc1cc(CC(=O)N2c3ccccc3N=C(c3ccccc3)C2C(=O)NCc2ccccc2)cc(OC)c1 (centres undefined) | 1 | -1 | . | . | . | . | .
NC(=O)c1c(NC(=O)c2ccccc2F)sc2c1CCCC2 | 1 | -1 | -20 | 37* | -3 | -21 | -66
O=C(CN1C(=O)c2cccc3cccc1c23)NCc1ccc2c(c1)OCO2 | 2 | 0 | 2 | 29* | -4 | 2 | 2
O=C(N/N=C/c1c(F)cccc1Cl)C1CC1 | 1 | 0 | 8 | -1 | -3 | . | .
O=C(Nc1ccc(OC(F)F)c(Cl)c1)c1cccc(OC(F)F)c1 | . | 1 | 6 | -2 | -2 | . | .
O=C(C(=O)N1CCC(CNS(=O)(=O)c2ccc(F)cc2)CC1)c1cccs1 | 1 | . | . | . | . | . | .
SMILES | MsrA inh | Tb MetRS inh | procasp7 counter | proCasp3 act | MsrA act | procasp7 triplic | proCasp3 confirm
O=C1OCCN1C(=O)[C@H]1[C@H](c2ccc(Cl)cc2)C(c2cccc(Cl)c2)=NN1c1ccccc1 | . | 0 | 18 | 23* | 1 | -22 | -14
CCCCCCN1C=CC(=C/C=C(\C#N)C(=O)OCC)C=C1 | 0 | 0 | -20 | 24* | -3 | -21 | -9
COC(=O)C1=C(C)N(Cc2ccccc2C(F)(F)F)C(=NCc2cccc(C(F)(F)F)c2)NC1c1cccc(Cl)c1 (centres undefined) | -2 | . | . | . | . | . | .
Cc1cc(C)n(CC(O)COc2ccc(Cl)cc2Cl)n1 (centres undefined) | 0 | 2 | 1 | 4 | -2 | . | .
CCN1C(=O)c2cccc3c(S(=O)(=O)N(C(C)=O)c4ccc(OC(C)=O)cc4)ccc1c23 | 3 | 0 | 0 | 24* | 0 | -22 | -12
C=CCN1C(=O)c2n[nH]c(COC)c2C1c1ccc(Br)cc1 (centres undefined) | -1 | . | . | . | . | . | .
CCCCn1c(N)c(N(CC(C)C)C(=O)C2CC(=O)N(c3ccc(C)cc3)C2)c(=O)[nH]c1=O (centres undefined) | 2 | 0 | -7 | 22* | -3 | -1 | 5
Cc1cnc(C(=O)Oc2c(C)ccc(C)c2C)cn1 | 1 | -1 | 1 | 10 | -7 | . | .
O=C1OCCN1C(=O)[C@H]1[C@H](c2ccc(Cl)cc2)C(c2ccccc2)=NN1c1ccc(Br)cc1 | 1 | -1 | 24 | 28* | 0 | -20 | -10
Cc1ccc(OCc2cc(C(=O)N(C)Cc3cnn(-c4ccccc4C)c3)no2)cn1 | 0 | 0 | 6 | 23* | -5 | 1 | 7
NC(=O)C12NC(Cc3ccccc31)c1ccccc12 (centres undefined) | 0 | . | . | . | . | . | .
C[C@@H]1ON(C)[C@H]2C[C@H]3c4[nH]c5cccc(-c6cccc(F)c6)c5c4CCN3C(=O)[C@@H]12 | 0 | . | . | . | . | . | .
CC(=O)Oc1c(-c2ccc(Br)o2)oc2ccccc2c1=O | 4 | 0 | 24 | 27* | -6 | -4 | 21*
CCCCOn1c(C)c(C(=O)OCC)c2c3nonc3ccc21 | 2 | -1 | 22 | 24* | -2 | 13 | 25*
c1ccc(Cn2ncc3ccccc32)cc1 | 2 | 0 | -5 | -7 | -1 | . | .
COc1ccc2oc(=O)c(-c3nc4ccccc4o3)cc2c1 | 3 | 0 | 5 | 8 | -2 | . | .
CC1CC(C)(C)CC2(C1)NC(=O)N(CC(=O)Nc1ccc3[nH]c(=O)[nH]c3c1)C2=O (centres undefined) | 0 | 0 | 0 | 37* | -1 | 2 | 4
CC(=O)Nc1ccc(NC(=O)CSc2nc3ccccc3nc2N2CCCCC2)cc1 | 0 | 0 | 0 | -5 | -3 | . | .
CC(C)c1ccc(-n2nc3ccc(N)cc3n2)cc1 | 2 | -1 | 23 | 31* | -9 | -18 | 3
Cc1ccc(C(=O)NCCc2ccccc2)cc1 | . | 0 | 1 | 7 | -2 | . | .
COc1ccc2oc(C(=O)OCC(=O)Nc3cc(S(=O)(=O)N4CCOCC4)ccc3OC)c(C)c2c1 | -2 | 0 | 6 | 22* | 5 | 0 | 1

From PubChem
